The text below walks through data of publication PMC6117112 (ACS chemical biology, 2018).

Usually IC50 stands for the concentration that inhibits the measured activity by half. Higher therefore signals weaker potency.

Data set [1] has as its system mitochondria. The conditions noted are these: cited from earlier work.
A short description of data set [2]: MTT cytotoxicity assay in A549 cells, in the dark. The class given is cell-based. The conditions noted are these: human. (In general: Tetrazolium assays rely on reduction of a dye to a coloured formazan, in cell work by metabolically active cells.)
A short description of data set [3]: MTT cytotoxicity assay in HUVECs, in the dark. The class given is cell-based, human. The conditions noted are these: human, HUVECs (human umbilical vein endothelial cells).
The format of data set [4] is cell-based. The conditions noted are these: human, HUVECs (human umbilical vein endothelial cells).
Data set [5] relates to A549 cells. The experiment in a line: Mitochondrial bioenergetics. The class given is cell-based, human. In outline: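 Seeded 20,000 cells/well 24 h before, then 4 h with vehicle (0.4% DMSO) or test compound (0.1, 1.0, 10 μM). One plate blue-LED illuminated 1 h at 37 °C, the other kept dark. XF base medium with 1 mM pyruvate, 2 mM glutamine, 25 mM glucose, pH 7.4; 30 min at 37 °C, no CO2. OCR over 80 min after oligomycin, FCCP, then rotenone/antimycin A (each 1.0 μM). Three experiments × 8 replicates; mean ±SEM; one-way ANOVA, Tukey.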

Data set [6] is classed as cell-based. As to conditions: human, A549 cells.
The test system of data set [7] is HUVECs. Briefly: MTT cytotoxicity assay in HUVECs, in the dark. Type of data set: cell-based, human. As to conditions: HUVECs, non-illuminated.
The mark [8] stands for this setting: 10 μM, after 1 h of illumination to induce CO release.

The structures appear in SMILES notation. Where two headings read alike, the source gives them in different places.

`O=c1cc(-c2ccccc2)oc2cc(O)c(O)c(O)c12` [baicalein]: the “effect on mitochondrial bioenergetics” value in data set [1] is “decreases ATP-production via uncoupling of mitochondrial membranes”.

As to `O=c1c(O)c(-c2ccc(O)c(O)c2)oc2cc(O)cc(O)c12` [quercetin], the “effect on mitochondrial bioenergetics” value in data set [1] is “increases basal respiration, maximal respiration, ATP-linked respiration and the reserve capacity of mitochondria”.

Take `O=C(NCCCCCCCC[P+](c1ccccc1)(c1ccccc1)c1ccccc1)c1ccc(C(=O)Oc2cc3ccccc3cc2C(=O)O)cc1` [Compound 5, (8-(4-(((3-carboxynaphthalen-2-yl)oxy)carbonyl)benzamido)octyl)triphenylphosphonium bromide]: the IC50 amounted to 69.1 ± 11 µM in data set [2] and 90 ± 7.5 µM in data set [3].

Consider `O=C(O)CC[P+](c1ccccc1)(c1ccccc1)c1ccccc1.[Br-]` [TPPBr, 2-carboxyethyl-triphenylphosphonium bromide, reference compound], for which the concentration for half-maximal inhibition (IC50) in data set [2], in data set [3] and in data set [4] was more than 100 µM throughout. In data set [5] (0.1–10 μM, illuminated or non-illuminated cells), the “changes in the mitochondrial bioenergetics profile” value is “no significant changes”.

As for `O=C(NCC[P+](c1ccccc1)(c1ccccc1)c1ccccc1)c1ccc(-c2oc3cc4ccccc4cc3c(=O)c2O)cc1.[Br-]` [Compound 2, (2-(4-(3-hydroxy-4-oxo-4H-benzo[g]chromen-2-yl)benzamido)ethyl)triphenylphosphonium bromide], 14.1 ± 2.7 µM corresponded to half-maximal inhibition in data set [2] (IC50). The compound further gave an IC50 in data set [3] of 1.51 ± 1.4 µM. The IC50 in data set [6] was found to be 4.6 ± 3.6 µM. In data set [4], the IC50 worked out at 3.78 ± 1.5 µM. In data set [5] (setting [8]), the “ATP production (OCR)” value is given as “decreased”, the “basal respiration (OCR)” value is “decreased”, the “maximal respiration (OCR)” value is given as “decreased” and the “reserve capacity (OCR)” value was “decreased”. Further, the “concentration needed to produce significant changes in bioenergetics parameters” value in data set [5] (light-triggered CO release) stood at 10 µM.

For `O=C(NCCCCCCCC[P+](c1ccccc1)(c1ccccc1)c1ccccc1)c1ccc(-c2oc3cc4ccccc4cc3c(=O)c2O)cc1` [Compound 3, (8-(4-(3-hydroxy-4-oxo-4H-benzo[g]chromen-2-yl)benzamido)octyl)triphenylphosphonium bromide], the 50% inhibitory concentration (IC50) in data set [2] is 8.48 ± 4 µM; in data set [3] it was 8.4 ± 3.6 µM.

Regarding `O=C(NCC[P+](c1ccccc1)(c1ccccc1)c1ccccc1)c1ccc(C(=O)Oc2cc3ccccc3cc2C(=O)O)cc1.[Br-]` [Compound 4, (2-(4-(((3-carboxynaphthalen-2-yl)oxy)carbonyl)benzamido)ethyl)triphenylphosphonium bromide], the IC50 in data set [2] and in data set [4] was more than 100 µM in each case. Besides, the “cytotoxicity (MTT), result in words” value in data set [7] was “no cytotoxicity”.
